{"source": "ChEMBL document CHEMBL1147076", "about": "“Antitumor activity of MLN8054, an orally active small-molecule inhibitor of Aurora A kinase” (Proc Natl Acad Sci U S A, 2007)", "key": {"[1]": {"target": "Discoidin domain-containing receptor 2 (Homo sapiens) (UniProt Q16832)", "test": "Activity of human DDR2 kinase at 1 uM"}, "[2]": {"target": "Serine/threonine-protein kinase 17A (Homo sapiens) (UniProt Q9UEE5)", "test": "Activity of human DRAK1 kinase at 1 uM", "method_in_brief": "(§1)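 Single-point kinase profiling: each kinase in a 226-kinase panel tested with compound at 1 μM and ATP at 10 μM in every assay, run by an external screening service.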"}, "[3]": {"target": "Serine/threonine-protein kinase PLK3 (Homo sapiens) (UniProt Q9H4B4)", "sequence (Q9H4B4 whole entry, looked up)": "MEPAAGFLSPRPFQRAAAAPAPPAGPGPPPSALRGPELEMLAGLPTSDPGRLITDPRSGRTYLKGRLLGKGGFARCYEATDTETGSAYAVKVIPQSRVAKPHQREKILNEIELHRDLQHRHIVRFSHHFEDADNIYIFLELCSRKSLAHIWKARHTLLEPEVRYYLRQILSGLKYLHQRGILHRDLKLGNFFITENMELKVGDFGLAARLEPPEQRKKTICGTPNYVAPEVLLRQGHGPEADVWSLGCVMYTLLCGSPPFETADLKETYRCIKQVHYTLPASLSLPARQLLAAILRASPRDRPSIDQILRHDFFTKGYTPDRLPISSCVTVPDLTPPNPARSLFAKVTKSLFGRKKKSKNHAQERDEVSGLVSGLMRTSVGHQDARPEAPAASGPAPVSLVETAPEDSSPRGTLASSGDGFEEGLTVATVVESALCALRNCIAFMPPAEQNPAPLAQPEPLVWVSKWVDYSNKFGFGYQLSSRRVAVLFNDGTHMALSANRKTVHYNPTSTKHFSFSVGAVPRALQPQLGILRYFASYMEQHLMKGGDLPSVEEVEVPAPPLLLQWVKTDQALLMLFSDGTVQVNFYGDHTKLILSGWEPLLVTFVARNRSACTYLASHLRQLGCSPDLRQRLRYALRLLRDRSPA", "test": "Activity of human Plk3 kinase at 1 uM", "method_in_brief": "(§2)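 Single-concentration screen across a 226-kinase panel run by an outside provider; test compound at 1 μM with 10 μM ATP in every assay. Other conditions not detailed.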"}, "[4]": {"target": "Protein kinase C alpha type (Homo sapiens) (UniProt P17252)", "test": "Activity of human PKCalpha kinase at 1 uM", "method_in_brief": "(§3)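 Single-point screen in a 226-kinase panel run by an outside service. Test compound at 1 μM with ATP at 10 μM in every assay. Other assay conditions are not given.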"}, "[5]": {"system": "PC-3", "test": "Induction of apoptosis in human PC3 cells assessed as PARP cleavage at 4 uM after 48 hrs by Western blot method", "format": "functional, cell-based"}, "[6]": {"species_on_record": "Homo sapiens", "test": "Activity of human CaMK1 kinase at 1 uM"}, "[7]": {"system": "PC-3", "test": "Cell cycle arrest in human PC3 cells by accumulation at >4N phase at 4 uM after 48 hrs by flow cytometry relative to control", "format": "functional"}, "[8]": {"target": "Ephrin type-B receptor 1 (Homo sapiens) (UniProt P54762)", "sequence (P54762 whole entry)": "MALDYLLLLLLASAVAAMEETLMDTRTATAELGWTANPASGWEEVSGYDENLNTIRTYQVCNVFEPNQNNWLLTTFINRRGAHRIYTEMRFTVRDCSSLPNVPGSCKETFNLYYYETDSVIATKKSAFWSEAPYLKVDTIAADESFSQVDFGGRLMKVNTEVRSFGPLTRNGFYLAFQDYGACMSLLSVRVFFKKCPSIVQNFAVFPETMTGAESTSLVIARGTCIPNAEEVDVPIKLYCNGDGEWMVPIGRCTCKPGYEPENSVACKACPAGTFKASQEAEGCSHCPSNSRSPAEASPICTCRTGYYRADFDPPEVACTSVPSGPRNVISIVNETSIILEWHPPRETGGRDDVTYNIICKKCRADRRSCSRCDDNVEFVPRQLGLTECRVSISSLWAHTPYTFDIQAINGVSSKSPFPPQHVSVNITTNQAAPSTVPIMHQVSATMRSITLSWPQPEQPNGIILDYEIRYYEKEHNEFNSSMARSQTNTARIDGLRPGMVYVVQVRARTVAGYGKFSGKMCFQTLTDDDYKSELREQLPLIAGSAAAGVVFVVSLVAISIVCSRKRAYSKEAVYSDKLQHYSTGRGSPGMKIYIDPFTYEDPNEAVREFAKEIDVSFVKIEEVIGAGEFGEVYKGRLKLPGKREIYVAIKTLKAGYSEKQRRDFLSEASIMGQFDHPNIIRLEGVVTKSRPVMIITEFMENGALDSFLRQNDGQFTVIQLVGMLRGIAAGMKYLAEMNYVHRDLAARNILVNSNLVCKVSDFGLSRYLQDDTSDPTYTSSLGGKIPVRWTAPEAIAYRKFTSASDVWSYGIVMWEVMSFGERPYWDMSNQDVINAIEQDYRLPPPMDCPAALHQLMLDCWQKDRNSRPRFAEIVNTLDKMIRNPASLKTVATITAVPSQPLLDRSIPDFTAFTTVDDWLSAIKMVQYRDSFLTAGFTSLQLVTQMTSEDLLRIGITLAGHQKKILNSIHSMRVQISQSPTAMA", "test": "Inhibition of EphB1 kinase at 1 uM", "method_in_brief": "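Single-point screen within a 226-kinase panel, with compound at 1 μM and ATP at 10 μM in all assays.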"}, "[9]": {"target": "Fibroblast growth factor receptor 1 (Homo sapiens) (UniProt P11362)", "test": "Activity of human FGFR1 kinase at 1 uM", "method_in_brief": "as §1"}, "[10]": {"target": "Macrophage-stimulating protein receptor (Homo sapiens) (UniProt Q04912)", "test": "Activity of human Ron kinase at 1 uM", "method_in_brief": "as §3"}, "[11]": {"target": "RAC-beta serine/threonine-protein kinase (Homo sapiens) (UniProt P31751)", "sequence (P31751 whole entry)": "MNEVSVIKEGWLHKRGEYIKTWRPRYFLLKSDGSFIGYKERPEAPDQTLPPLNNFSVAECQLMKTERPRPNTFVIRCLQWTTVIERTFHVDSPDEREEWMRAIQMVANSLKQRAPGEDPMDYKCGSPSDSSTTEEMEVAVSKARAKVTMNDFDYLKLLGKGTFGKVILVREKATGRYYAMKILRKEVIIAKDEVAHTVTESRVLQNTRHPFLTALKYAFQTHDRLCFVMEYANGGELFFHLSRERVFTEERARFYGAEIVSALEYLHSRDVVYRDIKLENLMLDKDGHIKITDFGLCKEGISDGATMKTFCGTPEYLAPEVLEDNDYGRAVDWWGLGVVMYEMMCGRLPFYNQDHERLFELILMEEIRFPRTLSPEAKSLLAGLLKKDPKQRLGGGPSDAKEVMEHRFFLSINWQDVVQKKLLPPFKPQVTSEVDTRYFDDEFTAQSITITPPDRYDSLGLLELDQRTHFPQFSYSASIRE", "test": "Activity of human PKBbeta kinase at 1 uM", "method_in_brief": "as §3"}, "[12]": {"system": "PC-3", "test": "Induction of apoptosis in human PC3 cells assessed as PARP cleavage at 4 uM after 24 hrs by Western blot method", "format": "functional, cell-based"}, "[13]": {"target": "Serine/threonine-protein kinase STK11 (Homo sapiens) (UniProt Q15831)", "test": "Activity of human LKB1 kinase at 1 uM"}, "[14]": {"target": "Tyrosine-protein kinase Fer (Homo sapiens) (UniProt P16591)", "sequence (P16591 whole entry, looked up)": "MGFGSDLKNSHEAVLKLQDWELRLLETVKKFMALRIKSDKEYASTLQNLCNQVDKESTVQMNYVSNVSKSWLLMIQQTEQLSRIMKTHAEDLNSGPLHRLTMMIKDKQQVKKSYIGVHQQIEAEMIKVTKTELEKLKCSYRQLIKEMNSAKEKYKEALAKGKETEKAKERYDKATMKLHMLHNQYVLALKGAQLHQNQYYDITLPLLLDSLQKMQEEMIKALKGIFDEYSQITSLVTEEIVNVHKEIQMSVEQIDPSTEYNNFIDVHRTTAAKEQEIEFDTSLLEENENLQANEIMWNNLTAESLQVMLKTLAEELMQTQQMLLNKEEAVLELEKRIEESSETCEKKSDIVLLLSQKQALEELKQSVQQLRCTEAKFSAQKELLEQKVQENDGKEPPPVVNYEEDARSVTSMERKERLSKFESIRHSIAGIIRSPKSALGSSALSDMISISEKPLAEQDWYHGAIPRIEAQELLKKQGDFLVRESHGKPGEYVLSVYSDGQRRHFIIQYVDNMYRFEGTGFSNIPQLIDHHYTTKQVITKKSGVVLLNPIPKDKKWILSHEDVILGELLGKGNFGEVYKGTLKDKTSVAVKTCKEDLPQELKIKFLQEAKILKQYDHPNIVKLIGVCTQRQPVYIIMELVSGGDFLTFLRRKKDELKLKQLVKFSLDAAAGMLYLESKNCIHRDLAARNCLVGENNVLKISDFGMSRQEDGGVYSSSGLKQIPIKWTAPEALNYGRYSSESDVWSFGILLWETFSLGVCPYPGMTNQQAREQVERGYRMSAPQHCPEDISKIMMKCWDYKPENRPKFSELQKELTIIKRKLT", "test": "Activity of human Fer kinase at 1 uM", "method_in_brief": "as §1"}, "[15]": {"target": "Serine/threonine-protein kinase PAK 4 (Homo sapiens) (UniProt O96013)", "test": "Activity of human PAK4 kinase at 1 uM", "method_in_brief": "as §3"}, "[16]": {"system": "Calu-6", "test": "Antiproliferative activity against human Calu6 cells after 96 hrs by BrdU cell proliferation ELISA", "format": "functional, cell-based", "conditions": "Calu-6, 96 h", "method_in_brief": "(§4)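 BrdU incorporation proliferation assay on cultured human tumor lines; IC50 values derived from growth inhibition.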"}, "[17]": {"target": "Tyrosine-protein kinase Blk (Mus musculus) (UniProt P16277)", "sequence (P16277 whole entry)": "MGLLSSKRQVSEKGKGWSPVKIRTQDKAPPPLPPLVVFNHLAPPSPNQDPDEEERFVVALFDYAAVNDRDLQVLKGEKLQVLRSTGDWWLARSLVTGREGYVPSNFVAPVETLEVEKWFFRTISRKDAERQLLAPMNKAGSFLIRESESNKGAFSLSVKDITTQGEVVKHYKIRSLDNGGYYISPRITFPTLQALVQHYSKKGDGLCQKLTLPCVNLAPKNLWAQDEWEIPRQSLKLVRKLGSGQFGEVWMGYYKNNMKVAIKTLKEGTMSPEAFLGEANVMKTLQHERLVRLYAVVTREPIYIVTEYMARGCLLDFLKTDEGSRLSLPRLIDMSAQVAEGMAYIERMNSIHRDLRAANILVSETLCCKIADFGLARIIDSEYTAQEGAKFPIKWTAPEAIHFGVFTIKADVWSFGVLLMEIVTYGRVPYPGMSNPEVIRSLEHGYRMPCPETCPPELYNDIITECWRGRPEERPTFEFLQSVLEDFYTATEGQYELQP", "test": "Activity of mouse Blk kinase at 1 uM", "method_in_brief": "as §2"}, "[18]": {"system": "PC-3", "test": "Cell cycle arrest in human PC3 cells by accumulation at >4N phase at 1 uM after 48 hrs by flow cytometry relative to control", "format": "functional"}, "[19]": {"target": "Glycogen synthase kinase-3 alpha (Homo sapiens) (UniProt P49840)", "test": "Activity of human GSK3-alpha kinase at 1 uM"}, "[20]": {"system": "PC-3", "test": "Induction of apoptosis in human PC3 cells assessed as PARP cleavage at 1 uM after 48 hrs by Western blot method", "format": "functional, cell-based"}, "[21]": {"target": "Protein kinase C zeta type (Homo sapiens) (UniProt Q05513)", "test": "Activity of human PKCzeta kinase at 1 uM", "method_in_brief": "as §3"}, "[22]": {"system": "Mus musculus", "test": "Toxicity in human PC3 cells xenografted into athymic nude NCR nu/nu mouse assessed as decrease in body weight at 30 mg/kg, BID after 21 days", "format": "organism-based, PC-3", "parameters": "dose 30 mg/kg; scale not given: the % may be the effect or the level left", "conditions": "in vivo, 504 h", "method_in_brief": "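Male athymic nude NCR nu/nu mice were given PC-3 cells (2 × 10^6) s.c. in the right flank. Drug in 10% hydroxypropyl-β-cyclodextrin/5% sodium bicarbonate was given orally twice daily for 21 days. Average loss of initial body weight was recorded on day 21 of treatment.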"}, "[23]": {"target": "Activin receptor type-1B (Homo sapiens) (UniProt P36896)", "test": "Activity of human ALK4 kinase at 1 uM"}, "[24]": {"system": "NCI-H460", "test": "Antiproliferative activity against human H460 cells after 96 hrs by BrdU cell proliferation ELISA", "format": "functional, cell-based", "conditions": "NCI-H460, 96 h", "method_in_brief": "as §4"}, "[25]": {"target": "Serine/threonine-protein kinase WNK2 (Homo sapiens) (UniProt Q9Y3S1)", "test": "Activity of human WNK2 kinase at 1 uM", "method_in_brief": "as §2"}, "[26]": {"target": "Serine/threonine-protein kinase N2 (Homo sapiens) (UniProt Q16513)", "test": "Activity of human PRK2 kinase at 1 uM", "method_in_brief": "as §3"}, "[27]": {"target": "Serine/threonine-protein kinase Nek2 (Homo sapiens) (UniProt P51955)", "test": "Activity of human NEK2 kinase at 1 uM"}, "[28]": {"system": "PC-3", "test": "Cell cycle arrest in human PC3 cells by accumulation at S phase at 4 uM after 24 hrs by flow cytometry relative to control", "format": "functional", "method_in_brief": "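DNA content profiles by flow cytometry of PC-3 prostate tumor cells exposed to drug diluted in DMSO for 24 or 48 h. Phase distribution was compared with DMSO-treated control cells.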"}, "[29]": {"target": "Focal adhesion kinase 1 (Homo sapiens) (UniProt Q05397)", "test": "Activity of human FAK kinase at 1 uM"}, "[30]": {"system": "PC-3", "test": "Cell cycle arrest in human PC3 cells by accumulation at >4N phase at 1 uM after 24 hrs by flow cytometry relative to control", "format": "functional"}, "[31]": {"target": "Tyrosine-protein kinase SYK (Homo sapiens) (UniProt P43405)", "test": "Activity of human Syk kinase at 1 uM", "method_in_brief": "as §3"}, "[32]": {"target": "Casein kinase I isoform delta (Homo sapiens) (UniProt P48730)", "sequence (P48730 whole entry, looked up, canonical isoform)": "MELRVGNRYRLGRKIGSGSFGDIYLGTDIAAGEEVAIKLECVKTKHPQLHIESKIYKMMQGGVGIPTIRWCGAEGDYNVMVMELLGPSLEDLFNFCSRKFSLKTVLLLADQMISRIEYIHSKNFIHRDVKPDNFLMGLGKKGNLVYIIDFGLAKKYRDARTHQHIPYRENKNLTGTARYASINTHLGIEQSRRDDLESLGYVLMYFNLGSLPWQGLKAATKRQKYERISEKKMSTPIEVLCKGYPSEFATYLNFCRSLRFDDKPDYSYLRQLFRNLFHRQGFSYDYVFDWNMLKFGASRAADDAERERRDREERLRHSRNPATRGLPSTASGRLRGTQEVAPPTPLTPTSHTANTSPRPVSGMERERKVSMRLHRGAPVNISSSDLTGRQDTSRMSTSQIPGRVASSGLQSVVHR", "test": "Activity of human CK1delta kinase at 1 uM", "method_in_brief": "as §1"}, "[33]": {"target": "Tyrosine-protein kinase Lyn (Mus musculus) (UniProt P25911)", "test": "Activity of mouse Lyn kinase at 1 uM", "method_in_brief": "as §3"}, "[34]": {"target": "Cyclin-dependent kinase 7/ cyclin H (Homo sapiens) (UniProt P51946+P50613)", "test": "Activity of human CDK7/cyclin H/MAT1 kinase at 1 uM", "format": "protein-complex assay", "method_in_brief": "as §1"}, "[35]": {"test": "Plasma concentration in human HCT116 cells xenografted in mouse at 30 mg/kg, po after 8 hrs", "format": "ADME, organism-based, HCT-116", "parameters": "dose 30 mg/kg, route oral"}, "[36]": {"target": "Tyrosine-protein kinase Lck (Homo sapiens) (UniProt P06239)", "test": "Activity of human Lck kinase at 1 uM", "method_in_brief": "as §1"}, "[37]": {"target": "Mitogen-activated protein kinase 8 (Homo sapiens) (UniProt P45983)", "sequence (P45983 whole entry)": "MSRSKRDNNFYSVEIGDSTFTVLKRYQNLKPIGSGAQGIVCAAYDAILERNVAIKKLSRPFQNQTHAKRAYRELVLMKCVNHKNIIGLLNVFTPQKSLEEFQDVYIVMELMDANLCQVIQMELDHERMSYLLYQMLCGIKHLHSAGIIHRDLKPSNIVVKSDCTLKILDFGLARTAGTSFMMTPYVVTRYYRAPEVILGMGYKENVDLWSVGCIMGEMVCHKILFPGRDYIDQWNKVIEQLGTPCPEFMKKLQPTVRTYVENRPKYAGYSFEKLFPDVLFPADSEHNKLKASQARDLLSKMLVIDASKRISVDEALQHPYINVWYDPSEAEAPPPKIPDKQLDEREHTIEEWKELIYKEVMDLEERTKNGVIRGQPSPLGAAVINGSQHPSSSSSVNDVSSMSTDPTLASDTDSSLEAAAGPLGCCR", "test": "Activity of human JNK1-alpha-1 kinase at 1 uM", "method_in_brief": "as §1"}, "[38]": {"species_on_record": "Homo sapiens", "test": "Activity of human PKA kinase at 1 uM", "method_in_brief": "as §3"}}, "note": "The source made the active and inactive calls. The calls are words filed in the database; no cut-off is given here."}
{"smiles": "O=C(O)c1ccc(Nc2ncc3c(n2)-c2ccc(Cl)cc2C(c2c(F)cccc2F)=NC3)cc1", "note": "[MLN-8054]", "values": [{"measurement": "Activity", "setting": "[1]", "value": 87, "unit": "%"}, {"measurement": "Activity", "setting": "[2]", "value": 60, "unit": "%"}, {"measurement": "Activity", "setting": "[3]", "value": 105, "unit": "%"}, {"measurement": "Activity", "setting": "[4]", "value": 108, "unit": "%"}, {"measurement": "Activity", "setting": "[5]", "value": "Active"}, {"measurement": "Activity", "setting": "[6]", "value": 98, "unit": "%"}, {"measurement": "Activity", "setting": "[7]", "value": 21.4, "unit": "%"}, {"measurement": "inhibition", "setting": "[8]", "value": 65, "unit": "%"}, {"measurement": "Activity", "setting": "[9]", "value": 43, "unit": "%"}, {"measurement": "Activity", "setting": "[10]", "value": 94, "unit": "%"}, {"measurement": "Activity", "setting": "[11]", "value": 104, "unit": "%"}, {"measurement": "Activity", "setting": "[12]", "value": "Active"}, {"measurement": "Activity", "setting": "[13]", "value": 101, "unit": "%"}, {"measurement": "Activity", "setting": "[14]", "value": 57, "unit": "%"}, {"measurement": "Activity", "setting": "[15]", "value": 96, "unit": "%"}, {"measurement": "IC50", "setting": "[16]", "value": 220, "unit": "nM"}, {"measurement": "Activity", "setting": "[17]", "value": 53, "unit": "%"}, {"measurement": "Activity", "setting": "[18]", "value": 7, "unit": "%"}, {"measurement": "Activity", "setting": "[19]", "value": 110, "unit": "%"}, {"measurement": "Activity", "setting": "[20]", "value": "Active"}, {"measurement": "Activity", "setting": "[21]", "value": 99, "unit": "%"}, {"measurement": "Activity", "setting": "[22]", "value": 5.4, "unit": "%"}, {"measurement": "Activity", "setting": "[23]", "value": 115, "unit": "%"}, {"measurement": "IC50", "setting": "[24]", "value": 110, "unit": "nM"}, {"measurement": "Activity", "setting": "[25]", "value": 109, "unit": "%"}, {"measurement": "Activity", "setting": "[26]", "value": 90, "unit": "%"}, {"measurement": "Activity", "setting": "[27]", "value": 110, "unit": "%"}, {"measurement": "Activity", "setting": "[28]", "value": 13.2, "unit": "%"}, {"measurement": "Activity", "setting": "[29]", "value": 110, "unit": "%"}, {"measurement": "Activity", "setting": "[30]", "value": 3.7, "unit": "%"}, {"measurement": "Activity", "setting": "[31]", "value": 99, "unit": "%"}, {"measurement": "Activity", "setting": "[32]", "value": 129, "unit": "%"}, {"measurement": "Activity", "setting": "[33]", "value": 52, "unit": "%"}, {"measurement": "Activity", "setting": "[34]", "value": 105, "unit": "%"}, {"measurement": "concentration at 8 h", "setting": "[35]", "value": 7.4, "unit": "µM"}, {"measurement": "Activity", "setting": "[36]", "value": 59, "unit": "%"}, {"measurement": "Activity", "setting": "[37]", "value": 122, "unit": "%"}, {"measurement": "Activity", "setting": "[38]", "value": 100, "unit": "%"}]}
